Variants at the floor of the assay were thinned out.
B1: tRNA (parent)
chain: GUUCCGUUGGCGUAAUGGUAACGCGUCUCCCUCCUAAGGAGAAGACUGCGGGUUCGAGUCCCGUACGGAACG

Variants of: B1
Assay: yeast fitness relative to wild type (ratio to wild type); higher = fitter; tRNA-Arg(CCU), competitive growth, 37 C, YPD
Procedure, shortened: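 For this measurement, the tRNA-Arg(CCU) gene was varied by chemical synthesis at a 3% per-site mutation rate across 69 sites, and each variant was placed at the native genomic locus in Saccharomyces cerevisiae. The pooled strains went through a 24-hour competition in YPD at 37°C in six parallel replicates, with amplicons from start and end populations read by 100-nucleotide paired-end sequencing. Darwinian fitness relative to wild type followed from the change in each genotype's frequency. Genotypes needed ≥ 100 starting reads, and estimates < 0.5 were set to 0.5.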

| Variant | yeast fitness |
| --- | --- |
| GUUCCGUUGGCGUAAUGGUAACGCGUCUCCCUCCCAAGGAGAAGACUGCGGGUUCGAAUCCCGUACGGAACG [U35C G58A] | 0.77 |
| GUUCCGUUCGCGUACUGGUAACGCGUCUCCGUCCUAAGGGGAUGACUGCGGGUUCGAGUCCCGUACGGAACG [G9C A15C C31G A40G A43U] | ≤ 0.5 |
| GUUCCGUUGGCGUAAUGGUAGCGUGUCUCCCUCCUUAGGAGAAGACUGCGGGUUCGAGUCCCGUAUGGUACG [A21G C24U A36U C66U A69U] | ≤ 0.5 |
| GUUCCGAUGGCGUCAUGGUAACGCAUCUCGCUCCUAAGGAGAAGACUGCGGGUUCGAGUCUCGUACGGAACG [U7A A14C G25A C30G C61U] | ≤ 0.5 |
| GUUCCGUUGCCGUAAUGGCAACGCGUCUCCCUCCUAAGGAGAAGACUGCGGGUUCGAGUCCCGUGCGGACCG [G10C U19C A65G A70C] | ≤ 0.5 |
| GUUCCGUUGGCGUAAUGGUAACGCGUCUCCCUCCUGAGGAGAAGACUGCGGGAUCGAGUCCAGUACGGAACG [A36G U53A C62A] | ≤ 0.5 |
| GUUCCGUUGGCGUAAUGGUAACGCGUCUCCCUCCUAAGGAGAAGACUGCGGGUUCGAGUCCCGUAGGGCACG [C66G A69C] | 0.782 |
| GUACCGUUGGCGUAAUGGUAACGCGUCUCCCUCCUAAAGAGAAGACUGCGGGUUCGAGUCCCGUAUGGAACG [U3A G38A C66U] | ≤ 0.5 |
| GUUCCGUAGGCGUAAUGGUAUCGCGUGUCACUCCUAAGGAGAAGACUGCGGGUUCGAGUCCCGUACGGAACG [U8A A21U C27G C30A] | ≤ 0.5 |
| GUUCCGUUGGCGUAAUGGUGACGCGUCUCCCUCCUAAGGAGAAGACUGCGGGUUCGAGUCCCGUACGCAACG [A20G G68C] | 0.758 |
| GUUCCGUUGGCGUAAUGGUAACGCGUCUCCCUCCUAAGGAGAUGACUGCGGAUUCGAGUCCCGUACGGUACG [A43U G52A A69U] | ≤ 0.5 |
| GUUCGGUUGGCGUAAUGGUAACGCGUCUCCCUCCUAAGGAGAAGAGUGCGGGUUCGAGUCCCGUACGGUACG [C5G C46G A69U] | 0.712 |
| GUUACGUUGGCGUAAUGGUAACGCGUCUCCCUCCUAAGGAGAAGACUGCGGGUUCGAGUCCCGUACAGAACG [C4A G67A] | 0.781 |
| GUUCCGUUGGCGUAAUGGUAACGCGUCUCCCUUCUAAGGAGAAGACUGCGGGUUCGAGUCCCGUGCGGAACG [C33U A65G] | 0.665 |
| GUUCCGUUGGUGUAAUGGUAACGCGUCUCCCUCCUACGGAGAAGACUGUGGGUUCGAGUCCCGUACGGAACG [C11U A37C C49U] | ≤ 0.5 |
| GUUCCGUUGGCGUAAUGCUAACACCCCUCCCUCCUAGGGAGACGACUGCGGGUUGGAGUCCCGUACGAAACG [G18C G23A G25C U26C A37G A43C C55G G68A] | ≤ 0.5 |
| GUUCGGUUGGCGUAGAGGUGACGCGUCACACUACUUAGGAGAAGACUGCGGGUUCGAGUCCCGUACGGAACG [C5G A15G U16A A20G U28A C30A C33A A36U] | 0.553 |
| GCUCCGUUGGCGUAAUGGUUACGCGUCUCCCUCCUAAGGAGAAGACUGCGGGUUCGAGUCACGUACAGAACG [U2C A20U C61A G67A] | ≤ 0.5 |
| GUUCCGUUGGCGUAAUGGUAAGGCGUCUCCCUCCUAAGGAAAAGACUGCGGGUUCGAGUCCACUACGGAACG [C22G G41A C62A G63C] | 0.615 |

| Variant | yeast fitness |
| --- | --- |
| GUUCCGAUGGCGUAAUGGUAACGCGUCUCCCUCCUAAGGAGAAGACUGAGGGUUCAAGUCCCGUACGGAACG [U7A C49A G56A] | 0.594 |
| GUUCUGUUGGCGUAAUAGUGACGCGUCUCCCUCCUAAGGAGAAGACUGCGGGUUAGAGUCCCGUACAGAGCG [C5U G17A A20G C55A G67A A70G] | ≤ 0.5 |
| GUUUAGUUGGCGUAAUGGUAACGCGUCUCCCUCCUAAGGAGAAGACUGCGGGUUCGAGUGCCGUACGGAACG [C4U C5A C60G] | ≤ 0.5 |
| GUUCCGUUGGCGUAAUGGUAACGCGUCUCCCUCCCAAGGAGAAGACUGCGGGUUCGAGUCCCGUGCGGAACG [U35C A65G] | 0.945 |
| GUUACGUUGGCGUAAUGGUAACGCGUCUCCCUCUUAACGAGAAGACUGGGGGUUCGAGUCCCGUACGGAACG [C4A C34U G38C C49G] | ≤ 0.5 |
| GUUCCGUUGGCGUAAUGGUAACGCGUCUCCCUCCUAAGGAGAAGUCUGCGGGUAGGAGUCCCGUACGGAACG [A45U U54A C55G] | ≤ 0.5 |
| GUUCCGUUGGCGUACUAGUAACGCGUCUCCCUCCUAAGGAGAAGACUGCGGGUUCGAGUCCCGUGCGGAACG [A15C G17A A65G] | 0.576 |
| GUUCCGUUCGCGUAAUGGUAACGCGUCUCCCUCUUAAGGAGAAGACUGCGGGUUAGCGUCCCGUACGGAACG [G9C C34U C55A A57C] | ≤ 0.5 |
| GUUCCGUUGGCGUAAUGGUAACGAGUCUCCCUCCUAAGGAGAAGAGUGCGGGUUCGAGCCCUGUACGGAACG [C24A C46G U59C C62U] | ≤ 0.5 |
| GUUCCGUUCGCGUAAUGGUAACGCGUCUCCCUCCUAAGGGGGAGACUGCGGGUUCGUGUCCCGUACGGAACG [G9C A40G A42G A57U] | ≤ 0.5 |
| GUUCCGUUGGCGUGAUGGUAACGCGUCUCCCUCCUUAGGAGAAGAAUGCGGGUUCGAGUCCCGUACGGAACG [A14G A36U C46A] | 0.576 |
| GUUCCGUUGGCGUAAUGGUAACGCGUCUCCCUCCUAAGGAGAAACCUGCGGGAUAGAGCCCUGUACGGAACG [G44A A45C U53A C55A U59C C62U] | ≤ 0.5 |
| GUUCCGUUGGUGUAAUGGUAACGCGUCUCCCUCCUAAGGAGAAGACUGCGGGUUCGAGUGCCGUACAGAACG [C11U C60G G67A] | 0.549 |
| GUCCCGUUGGCGUAAUGGUAACGCGUCUCCCUCCUAAGGCGAAGCCUGCGGGUUCGAGUCCCGUACGGAACG [U3C A40C A45C] | 0.502 |
| GUUCCGUUGGCGUAAUGGUAACGCGUCUCCCUCCUAAGGAGAAGACUGCGGGUUCGAGUACCGUUCGGAACG [C60A A65U] | 0.58 |
| GUUCCGUUGGCGUAAUGGUGACGCGUCUCCCUCCUAAGGGGAAGACUGCGGGUUCGAGUCCCGUAUGGAACG [A20G A40G C66U] | 0.647 |
| GUUCCGUUGGUGUAAUGGUAACGUGUCUCCCUCGUAAGGAGAAGACUGCGGGUUCGAGUCCCGUACGGAACG [C11U C24U C34G] | ≤ 0.5 |
| GUUCCGUUGGCGUAAUGGUAACGCGUCUCCCUCCUAAGGGGAAGAAUGCGGGUUCGAGUCUCGUACGGAACG [A40G C46A C61U] | 0.782 |
| GUUCCGUUGGCGUAAUGGUAACGCCUCUCCCUCCUAAGGUGCAGACUGCGGAUUCGAGUCCCGUACGGAACG [G25C A40U A42C G52A] | ≤ 0.5 |
